Reference: PubChem BioAssay AID504486 (The Scripps Research Institute Molecular Screening Center, 2011)
Active and inactive are the calls of the source.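 How the source made its calls: active means mass spectrometry shows covalent labeling of the catalytic serine in PAFAH2, a platelet-activating factor hydrolase; inactive means no covalent labeling of that serine detected.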

Biological target: Platelet-activating factor acetylhydrolase 2, cytoplasmic (Homo sapiens) (UniProt Q99487)
Test: covalent labeling of PAFAH2 active-site serine, late-stage follow-up, mechanism study for PAFAH2 inhibitor project, biophysical, LC-MS/MS, purified enzyme (AID 504486)
In short: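 Read-out: Active-site serine covalent modification, yes or no | Assay system: Purified human recombinant PAFAH2 enzyme | Control set: DMSO-only enzyme sample | Measured by: LC-MS/MS of tryptic peptides, searching for +97.053 Da serine adduct | Incubation: 30 min compound exposure at room temperature | Compound dosing: Single dose, 200 µM final inhibitor, DMSO vehicle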

outcome: active
SMILES: O=C(N1CCCC1)n1ncc(-c2ccc(-c3ccccc3)cc2)n1
